Screens (PubChem)
Only some compounds are listed: those with a hit (about 3.3% of all), similar ones and a draw of the others.
HTR1E antagonist = blocks the human 5-HT1E serotonin receptor; P28566; CHO 5-HT1E Ga15 NFAT-bla reporter, FRET, antagonist; inhibition, % at 6 µM; 0.99% of 65,000 active; AID 571;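 active = inhibition above a set limit, the mean inhibition across every tested compound plus 3 SD, cut at about 29% in these data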;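 note: signal is the 460 over 535 nm emission ratio of beta-lactamase substrate; 0% = agonist plus DMSO wells and 100% = wells without agonist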
Target sequence (P28566 whole entry, looked up): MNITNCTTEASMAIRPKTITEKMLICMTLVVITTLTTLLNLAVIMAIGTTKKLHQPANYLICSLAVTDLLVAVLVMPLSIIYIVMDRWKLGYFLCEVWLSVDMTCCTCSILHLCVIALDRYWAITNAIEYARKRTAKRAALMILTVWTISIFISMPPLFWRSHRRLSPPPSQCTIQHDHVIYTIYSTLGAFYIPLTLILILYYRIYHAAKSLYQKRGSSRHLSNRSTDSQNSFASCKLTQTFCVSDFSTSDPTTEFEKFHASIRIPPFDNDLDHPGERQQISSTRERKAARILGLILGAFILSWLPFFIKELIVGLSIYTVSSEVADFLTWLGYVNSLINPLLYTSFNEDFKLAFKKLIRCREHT
Jurkat tox 60K = cytotoxic compounds reducing Jurkat cell viability; inhibition, % at 4 µM; AID 463; 1.2% of 56,000 active; Jurkat E6.1 viability, ATP luminescence, 48 h;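 active = inhibition above the mean inhibition of all tested compounds plus 3 SD, cut at about 28% in these data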
5HT1a ag = agonists of human 5-HT1a serotonin receptor. P08908. CHO 5-HT1a Ga15 NFAT-bla reporter, FRET ratio; 0% basal, 100% maximal reference agonist. activation, % at 10 µM. 0.56% of 65,000 active. AID 567;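 active = activation above the screen-wide mean activation plus 3 SD, cut at about 19% in these data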;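 note: 0% = DMSO wells and 100% = 5-CT at EC100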
HEK293 NFkB inh = lowers PMA/ionomycin-induced NF-kB signal in HEK293 cells | inhibition, % at 3 µM | 0.21% of 62,000 active | HEK-293 NF-kB luciferase reporter, luminescence;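 active = inhibition above the mean of all tested compounds plus 3 SD, cut at about 40% in these data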;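 note: 0% = stimulated DMSO wells and 100% = 10 µM reference inhibitor 5653914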
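Material: HEK-293 cells with stable firefly luciferase reporter driven by four HIV NF-kB elements / Also added: PMA plus ionomycin mix as NF-kB-activating stimulus / Compound dosing: 3 µM once, 0.30% DMSO / Times: 1 h pretreatment, 16 h stimulation, 37 °C / Signal: luminescence / Evaluation: per-plate % inhibition versus controls / Benchmarks: DMSO and 10 µM reference inhibitor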
HTR1E agonist = 5-HT1E (human) receptor agonism; CHO 5-HT1E Ga15 NFAT-bla reporter, FRET; 0% DMSO wells, 100% control agonist wells; activation, % at 6 µM; 0.69% of 65,000 active; AID 574;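 active = activation above a set limit, the screen-wide mean activation plus 3 SD, cut at about 8.5% in these data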;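 note: 100% = positive control agonist at 1 µM giving full maximal response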
5-HT1A blocker = blocks the human serotonin 5-HT1a receptor; 0.68% of 62,000 active; CHO 5-HT1a Ga15 NFAT-bla reporter, antagonist mode; P08908; AID 612; inhibition, % at 10 µM;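 active = inhibition above the mean of all tested compounds plus 3 SD, cut at about 43% in these data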;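 note: receptor stimulated by 5-CT agonist at 100 nM near EC80; beta-lactamase reporter measured by ratiometric fluorescence of a cleavable substrate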
The depositor's hits bear a star; x = no result shown.

SMILES | HTR1E antagonist | Jurkat tox 60K | 5HT1a ag | HEK293 NFkB inh | HTR1E agonist | 5-HT1A blocker
COc1ccc(C(=O)C(C)(C)NO)cc1 | 11 | -10 | -1 | 9 | 8.8* | -3
Cn1c(O)c(C=NCCOc2ccc(Cl)cc2)c(=O)n(C)c1=O | 30* | 13 | 0 | 9 | 1 | -19
NCCc1c[nH]c2ccc(F)cc12 | -6 | 3 | 43* | 6 | 82* | 3
CN=C(SCc1cc2c(cc1Cl)OCO2)c1c(O)n(C)c(=O)n(C)c1=O | 2 | 6 | 0 | 12 | 0 | -144
O=C(COc1ccccc1)N1CCN(CC(O)COc2ccccc2)CC1 (stereo not given) | 1 | -2 | 1 | 0 | 0 | 10
CC1(C)CC(n2[nH]c(=O)c3c2NC(=O)CSC3c2ccc(F)cc2)CCO1 (stereo not given) | -5 | x | 0 | 8 | 0 | 3
CCN(CC)CCN=Cc1c(O)n(CCc2ccccc2)c(=O)[nH]c1=O | 1 | x | 0 | x | -1 | x
Cc1cc(OC(=O)c2ccco2)c2c3c(c(=O)oc2c1)CCC3 | 32* | 1 | -1 | 23 | 0 | -6
Cc1ccc(-n2c(O)c(C=Nc3ccccc3N)c(=O)[nH]c2=O)cc1C | 6 | 86* | 1 | -9 | 0 | 8
CN(C)CCOC(=O)c1cn(Cc2ccccc2)c2ccccc12 | 16 | x | 2 | x | 59* | x
CCCC(=O)c1c(O)[nH]c(=O)[nH]c1=O | 1 | -5 | 2 | 11 | 0 | 4
CCOc1ccc(-n2c(O)c(C=Nc3ccc(N4CCOCC4)cc3)c(=O)[nH]c2=O)cc1 | -15 | -1 | 0 | 6 | -1 | -5
Cc1ccc(CN2CCN(C)CC2)c(C)c1 | -1 | -1 | -3 | 1 | 9.8* | -16
c1ccc2c(CCNCc3ccc4c(c3)OCO4)c[nH]c2c1 | 3 | -2 | -2 | 2 | 2 | 5
Cn1cccc1CN1CCN(C(=O)COc2ccccc2)CC1 | -5 | -4 | -1 | 8 | 0 | -1
Cc1ccccc1CS(=O)(=O)Cc1ccc(C(=O)N2CCC3(CC2)OCCO3)o1 | 0 | -6 | -2 | 13 | 2 | -26
Cc1nn(-c2ccccc2)c2c1C(c1ccc3c(c1)OCO3)SCC(=O)N2 (stereo not given) | -2 | -2 | -1 | 9 | -1 | -3
CC(C)N1CC=C(c2c[nH]c3ccccc23)CC1 | -1 | 3 | 23* | 16 | 46* | 14
CCC(C)NC(=O)c1c(N)n(CC2CCCO2)c2nc3ccccc3nc12 (stereo not given) | 0 | 1 | 26* | -2 | 8 | -7
CCOc1cc(C2NCc3ccccc3-n3cccc32)ccc1O (stereo not given) | -10 | -4 | 0 | 12 | 0 | 20
C=CCn1c(O)c(C(C)=NCc2cc(OC)cc(OC)c2)c(=O)[nH]c1=O | 12 | 37* | 0 | 21 | 0 | -17
CN(C)CCN=Cc1c(O)n(-c2cccc(C(F)(F)F)c2)c(=O)[nH]c1=O | 3 | -1 | -3 | 4 | 0 | -3
CCCCCCn1c(=O)c(C(=O)Nc2c(C)n(C)n(-c3ccccc3)c2=O)c(O)c2ccccc21 | -4 | -2 | 84* | 6 | 0 | -20
c1ccc2c3c([nH]c2c1)CNCC3 | -10 | x | 0 | x | 0 | x
CCOC(=O)c1c(C)n(Cc2ccccc2)c2ccc(OCC(O)CN3C(=O)CNC3=O)cc12 (stereo not given) | 8 | 2 | 3 | 16 | 0 | -2
SMILES | HTR1E antagonist | Jurkat tox 60K | 5HT1a ag | HEK293 NFkB inh | HTR1E agonist | 5-HT1A blocker
Cn1c(O)c(C=NCCN2CCN(C(=O)c3ccccc3)CC2)c(=O)n(C)c1=O | -4 | 6 | -3 | 20 | 1 | -11
CC(C)CCNC(=O)c1c(N)n(CC2CCCO2)c2nc3ccccc3nc12 (stereo not given) | -2 | x | 35* | 6 | 9.7* | -18
CCCCOCCCn1c(N)c(C(=O)OC(C)COC)c2nc3ccccc3nc21 (stereo not given) | 14 | x | 5 | x | 10* | x
CCCCCn1c(=O)c(C(=O)Nc2ccncc2)c(O)c2ccccc21 | 2 | 2 | 0 | -12 | -1 | -12
C1=C(c2c[nH]c3ccccc23)CCNC1 | -13 | -7 | 5 | 3 | 92* | 16
Cn1nc(-c2ccc(OCC(=O)N3CCN(Cc4ccccc4)CC3)cc2)c2ccccc2c1=O | -2 | 58* | -1 | 30 | 1 | -2
CCCNc1oc(-c2cccc3ccccc23)nc1C#N | 8 | 2 | 58* | -4 | 6 | -13
CCCCn1c(N)c(C(=O)NCCN2CCOCC2)c2nc3ccccc3nc21 | 12 | -1 | 7 | 10 | 2 | 5
CCC(C)NC(=O)c1c(N)n(Cc2ccc3c(c2)OCO3)c2nc3ccccc3nc12 (stereo not given) | -39 | -4 | 122* | 6 | 30* | -172
CCOc1cccc(C2NCc3ccccc3-n3cccc32)c1O (stereo not given) | -4 | -2 | 0 | 17 | 15* | 1
CCN1CCN(Cc2ccc(C)cc2C)CC1 | -3 | 6 | -1 | 17 | 4 | -7
CNCCc1c[nH]c2ccccc12 | -17 | x | 28* | x | 104* | x
CC12CN3CC(C)(CN(C1)C3c1cccs1)C2O (stereo not given) | 7 | 6 | 6 | 6 | 0 | 6
COc1ccccc1-n1c(O)c(C=Nc2c(C)n(C)n(-c3ccccc3)c2=O)c(=O)[nH]c1=O | 1 | 1 | 1 | -6 | 0 | -11
Cn1ncnc2c(=O)n(C)c(=O)nc1-2 | 101* | 88* | 7 | 99* | 4 | 85*
